Bioassay records from PubChem BioAssay.
Insulin prom act – activators of insulin promoter-driven GFP, primary screen, imaging, TRM-6 cells, eGFP reporter, cell count. plate-scaled: unstimulated 0, stimulated control 100. activation, % at 2 µM. 130,000 compounds, 0.81% hits. AID 1296, 2008;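 active = activation at 2 µM above a set limit, confirmed on inspection of the cell images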;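 note: share of cells whose green reporter signal exceeds an intensity cutoff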
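Test system: human fetal islet-derived TRM-6 cells with tamoxifen-inducible insulin promoter–eGFP reporter; schedule: overnight tamoxifen, then two-day compound incubation at 37 °C; measured by: high-content imaging of fixed cells with Hoechst nuclear stain; evaluation: percent cells above green-intensity threshold, converted to percent activation versus plate controls; control set: stimulated and unstimulated wells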
Active calls of the source: *. This excerpt belongs to a sample that is enriched for hits.

SMILES | Insulin prom act
O=C(Nc1nnc(-c2cccs2)o1)c1ccc(S(=O)(=O)N2CCOCC2)cc1 | 6
O=C(CCCCCN1C(=O)c2ccccc2C1=O)Nc1ccc2c(c1)OCCO2 | 0
CCCc1c(CC)c(=N)c2ccccc2n1C | 3
COC(=O)CCN(C(=O)c1ccc(OC(C)=O)cc1)c1ccccn1 | 76*
COc1ccc(-n2c(C)cc(/C=C3\SC(=S)N(Cc4ccco4)C3=O)c2C)cc1 | 245*
CC1CC(C)CN(S(=O)(=O)c2ccc(NC(=O)C3COc4ccccc4O3)cc2)C1 (configuration not stated) | 925*
N=C1C(=O)OCC1c1ccccc1NC(=O)c1ccccc1 (configuration not stated) | 0
Cc1cc(Nc2ccccc2N2CCOCC2)n2ncnc2n1 | 3
CCOC(=O)c1sc(=S)n(-c2ccccc2)c1N(C(C)=O)C(C)=O | 147
CCC1=NN(C(=O)c2cccnc2)C(O)(C(F)(F)F)C1 (configuration not stated) | -7
CC(=O)N/C(=C\c1ccc(F)cc1)C(=O)N(C)C | -6
Cc1cccnc1NC(=O)COc1ccc2oc3c(c2c1)CCCC3 | 433*
c1ccc(CSc2ccc(-c3cccnc3)nn2)cc1 | 0
CCOC(=O)N1CCN(C(=O)CSc2ccc(-c3ccncc3)nn2)CC1 | -75
COc1cc(OC)cc(-c2nn[nH]n2)c1 | -3
C[N+]1(CC(=O)OCCCc2ccccc2)CCCCC1 | 350*
O=C(c1c(F)c(F)c(F)c(F)c1F)N1CCN(c2cccc(C(F)(F)F)c2)CC1 | 0
Cc1ccc(NC(=O)c2ccc(C(C)(C)C)cc2)cc1-n1cnnn1 | 8
CN(C)/C=C(\C=O)c1ncc(C(F)(F)F)cc1Cl | -7
N#CC1=C(N)C(C#N)(C#N)C(c2cccnc2)C2CN(C(=O)OCc3ccccc3)CC=C12 (configuration not stated) | 115
O=C(CCCn1cnc([N+](=O)[O-])n1)Nc1cccc(O)c1 | 0
Cc1ccc(-c2nn(-c3cc(Cl)ccc3[N+](=O)[O-])c(=O)c3ccccc23)cc1 | 2
CC(C)C(=O)c1cc2c(cc1NC(=O)c1cccs1)OCCO2 | -71
Cc1ccccc1NC(=O)c1c(Cl)nc(C)c(Cl)c1C | 156
CCOc1ccc(Cl)cc1CSc1ncn[nH]1 | 0
SMILES | Insulin prom act
C=CCn1c(N)cc(=O)nc1SCC(=O)NC(C)c1ccccc1 (configuration not stated) | 131
CCCn1c(SCC(=O)c2c(C)[nH]c(C)c2C(=O)OCC)nc2ccccc21 | -3
Cc1nn2c3c(cnc2c1-c1ccccc1)C(=O)CC(c1ccco1)C3 (configuration not stated) | 136*
COc1cc(NS(=O)(=O)c2ccc(N/C=C(\C=O)c3nc4ccccc4o3)cc2)nc(OC)n1 | -9
O/N=C1\CCCC\C1=C/c1ccccc1 | -8
Nc1c(C(=O)Nc2ccc(S(=O)(=O)N3CCCC3)cc2)sc2nc3ccc(OC(F)(F)F)cc3cc12 | 231*
COc1ccc(OC)c(Nc2nc(-c3cccs3)cs2)c1 | 64
CC(C)(C)c1ccc(OCCNC(=O)c2ncn[nH]2)cc1 | -9
COc1ccc(NC(=O)Cn2cnc3c(nnn3-c3ccc(C)cc3)c2=O)cc1 | -5
COc1ccc(N2CCN(C(=O)c3c(C)nn(-c4ccccc4)c3C)CC2)cc1 | 8
CCOC(=O)c1c(C)[nH]c(C(=O)COC(=O)C(C)N2C(=O)C3CCCCC3C2=O)c1C (configuration not stated) | -2
CN(C)CCCNC(=O)C(=O)NCC1CCCO1 (configuration not stated) | 294*
O=S(=O)(c1ccc(F)c(F)c1F)N1CCN(C(=S)Nc2ccccc2)CC1 | 324*
COc1ccc(CN(C)c2nc(-c3cccnc3)nc3ccccc23)cc1OC | 7
CCn1c(SCC(=O)Nc2ccccc2)nnc1-c1ccc(S(=O)(=O)N2CCOCC2)cc1 | -3
O=C(CCN1C(=O)c2cccc([N+](=O)[O-])c2C1=O)Nc1nccs1 | 0
N#Cc1c2c(c(=S)n(-c3ccccc3)c1N)CCCC2 | 273*
Cc1sc2nc(CN3CCCCC3)nc(Nc3ccc4c(c3)OCCO4)c2c1C | 0
O=C(CO/N=C/c1cccc([N+](=O)[O-])c1)Nc1ccc2ccccc2c1 | 3
Cc1ccccc1CN1CCN(CC2CC3C=CC2C3)CC1 (configuration not stated) | 4
COc1cccc(CNC(=O)CCC2CCCN(Cc3cc4ccccc4o3)C2)c1 (configuration not stated) | 104
COC(=O)c1cn(CC(=O)N2CCCCCC2)c2ccccc12 | 381
Cc1ccc(CNC(=O)CSc2nc3ccsc3c(=O)n2Cc2ccc(C(=O)O)cc2)cc1 | 3
Fc1cccc(-n2ncc(-c3nnnn3-c3ccccc3)c2C(F)(F)F)c1 | 529*
CC(C)(CCl)C(=O)Nc1ccc(C(F)(F)F)cc1 | -85
SMILES | Insulin prom act
COc1ccccc1NC(=O)C1=C(C)Nc2nnnn2C1c1ccncc1 (configuration not stated) | -8
CC(C)OC(=S)N/C(=N\S(=O)(=O)c1ccccc1)c1ccccc1 | -4
FC(F)(F)c1cccc(N2CCN(CC3CC4C=CC3C4)CC2)c1 (configuration not stated) | -8
O=C(NCCCn1ccnc1)C(=O)Nc1ccccc1 | 127
COc1ccc(/C=N/Nc2nonc2N)cc1OC | 329
O=C(O)CCCNC(=O)c1cccc(C(=O)NCCCC(=O)O)n1 | 0
Cc1ccc(Nc2nnc(SCC(=O)Nc3cccnc3Cl)s2)cc1C | -7
CC1(C)CC(=O)C(C=N)=C(O)C1 | 4
CCc1noc(C)c1C(=O)Nc1nc(-c2ccc(Cl)cc2Cl)cs1 | -7
Cc1cc(C)c2nc(/N=C(\N)NC(=O)Nc3ccccc3)nc(C)c2c1 | 5
COCCNC(=O)C(C)Oc1ccc(Cl)cc1Cl (configuration not stated) | -7
COc1ccc(-c2nc(N)n(S(=O)(=O)c3ccc(C)cc3)n2)cc1 | 8
O=S(=O)([O-])CCC[n+]1c(SCCCS(=O)(=O)O)sc2ccc(Cl)cc21 | 7
COC(=O)c1ccccc1NC(=O)c1ccc(COc2ccccc2)o1 | 585*
C=CCn1nnc2sc3c(c2c1=O)CCC(C)C3 (configuration not stated) | 0
CC(Oc1ccc(Cl)cc1Cl)c1ccn[nH]1 (configuration not stated) | 306*
O=C(CCn1cnc(-c2ccccc2)c1-c1ccccc1)N/N=C/c1ccccc1O | 0
Cn1c(=O)c2c(nc(SCC(=O)NCC3CCCO3)n2Cc2ccc(F)cc2)n(C)c1=O (configuration not stated) | 0
CCc1cccc(CC)c1NC(=S)NCC(c1cccnc1)N1CCOCC1 (configuration not stated) | 6
N#Cc1c(N2CCN(C(=O)c3ccco3)CC2)nc(-c2ccccc2)c2c1CCCC2 | -71
N#C/C(=C\c1ccc(N2CCCCC2)o1)C(=O)Nc1cccc(Br)c1 | 186
CCN1/C(=C/C=C/C=C/c2sc3ccccc3[n+]2CC)Sc2ccccc21 | 354*
O=C(NCCCN1CCN(c2ccccc2F)CC1)Nc1ccccc1[N+](=O)[O-] | -78
CCC(=O)/C=C1/Sc2ccccc2N1CC | 329
Cc1ccc(C(=O)N/C(=C\c2cccs2)C(=O)NC2CCCCC2)cc1 | 400*
